Key:
HCC 2998 [1] = test: Concentration of the drug required to achieve 50% cytotoxicity against colon HCC2998 cancer cell line; type: cell-based; conditions: human
UACC-62 [2] = test: Concentration of the drug required to achieve 50% cytotoxicity against melanoma UACC-62 cell line; type: cell-based; conditions: human
PC-3 [3] = test: inhibition against prostate PC-3 cell line; type: functional; conditions: Homo sapiens
HL-60 [4] = test: Concentration required to achieve total growth inhibition against leukemia HL-60(TB) cell line; type: functional; conditions: Homo sapiens
COLO 205 [5] = test: inhibition against colon COLO 205 cancer cell line; type: functional; conditions: Homo sapiens
NCI/ADR-RES [6] = test: Concentration required to achieve total growth inhibition against breast NCI/ ADR-RES cancer cell line; type: functional; conditions: Homo sapiens
RPMI-8226 [7] = test: Concentration required to achieve total growth inhibition against leukemia RPMI-8226 cell line; type: functional; conditions: Homo sapiens
COLO 205 [8] = test: Concentration required to achieve total growth inhibition against colon COLO 205 cancer cell line; type: functional; conditions: Homo sapiens
LOX IMVI [9] = test: Concentration required to achieve total growth inhibition against melanoma LOX IMVI cell line; type: functional; conditions: Homo sapiens
HCT-15 [10] = test: Concentration required to achieve total growth inhibition against colon HCT-15 cancer cell line; type: functional; conditions: Homo sapiens
K562 [11] = test: inhibition against leukemia K-562 cell line; type: functional; conditions: Homo sapiens
KM12 [12] = test: Concentration of the drug required to achieve 50% cytotoxicity against colon KM12 cancer cell line; type: cell-based; conditions: human
CCRF-CEM [13] = test: Concentration required to achieve total growth inhibition against leukemia CCRF-CEM cell line; type: functional; conditions: Homo sapiens
SK-MEL-5 [14] = test: Concentration of the drug required to achieve 50% cytotoxicity against melanoma SK-MEL-5 cell line; type: cell-based; conditions: human
K562 [15] = test: Concentration required to achieve total growth inhibition against leukemia K-562 cell line; type: functional; conditions: Homo sapiens
KM12 [16] = test: inhibition against colon KM12 cancer cell line; type: functional; conditions: Homo sapiens
SW-620 [17] = test: Concentration required to achieve total growth inhibition against colon SW-620 cancer cell line; type: functional; conditions: Homo sapiens
UACC-62 [18] = test: Concentration required to achieve total growth inhibition against melanoma UACC-62 cell line; type: functional; conditions: Homo sapiens
PC-3 [19] = test: Concentration of the drug required to achieve 50% cytotoxicity against prostate PC-3 cell line; type: cell-based; conditions: human
SW-620 [20] = test: Concentration of the drug required to achieve 50% cytotoxicity against colon SW-620 cancer cell line; type: cell-based; conditions: human
T47D [21] = test: Concentration of the drug required to achieve 50% cytotoxicity against breast T-47D cancer cell line; type: cell-based; conditions: human
SR [22] = test: Concentration of the drug required to achieve 50% cytotoxicity against leukemia SR cell line; type: cell-based; conditions: human
HCT-116 [23] = test: Concentration required to achieve total growth inhibition against colon HCT116 cancer cell line; type: functional; conditions: Homo sapiens
HCT-15 [24] = test: inhibition against colon HCT-15 cancer cell line; type: functional; conditions: Homo sapiens
HCT-15 [25] = test: Concentration of the drug required to achieve 50% cytotoxicity against colon HCT-15 cancer cell line; type: cell-based; conditions: human
LOX IMVI [26] = test: inhibition against melanoma LOX IMVI cell line; type: functional; conditions: Homo sapiens
NCI/ADR-RES [27] = test: inhibition against breast NCI/ ADR-RES cancer cell line; type: functional; conditions: Homo sapiens
HL-60 [28] = test: Inhibitory concentration against HL60 cells; type: functional, cell-based; conditions: Homo sapiens
Summary of the method: (§1)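 HL60 (2.5 × 10⁴/well) or Jurkat (1 × 10⁵/well) in RPMI-1640 with 10% FBS and 1% L-glutamine, 5% CO2, 37 °C. Exposed to 10⁻¹⁰–10⁻⁴ M for 72 h, final DMSO below 0.5% v/v. [3H]-thymidine (0.5 μCi) added for the final 24 h. Incorporation counted by β-scintillation.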

T47D [29] = test: inhibition against breast T-47D cancer cell line; type: functional; conditions: Homo sapiens
HT-29 [30] = test: inhibition against colon HT-29 cancer cell line; type: functional; conditions: Homo sapiens
SR [31] = test: inhibition against leukemia SR cell line; type: functional; conditions: Homo sapiens
HCT-116 [32] = test: Concentration of the drug required to achieve 50% cytotoxicity against colon HCT116 cancer cell line; type: cell-based; conditions: human
MOLT-4 [33] = test: inhibition against leukemia MOLT-4 cell line; type: functional; conditions: Homo sapiens
MOLT-4 [34] = test: Concentration of the drug required to achieve 50% cytotoxicity against leukemia MOLT-4 cell line; type: cell-based; conditions: human
SK-MEL-5 [35] = test: inhibition against melanoma SK-MEL-5 cell line; type: functional; conditions: Homo sapiens
T47D [36] = test: Concentration required to achieve total growth inhibition against breast T-47D cancer cell line; type: functional; conditions: Homo sapiens
HT-29 [37] = test: Concentration of the drug required to achieve 50% cytotoxicity against colon HT-29 cancer cell line; type: cell-based; conditions: human
RPMI-8226 [38] = test: Concentration of the drug required to achieve 50% cytotoxicity against leukemia RPMI-8226 cell line; type: cell-based; conditions: human
HT-29 [39] = test: Concentration required to achieve total growth inhibition against colon HT-29 cancer cell line; type: functional; conditions: Homo sapiens
NCI/ADR-RES [40] = test: Concentration of the drug required to achieve 50% cytotoxicity against breast NCI/ ADR-RES cancer cell line; type: cell-based; conditions: human
CCRF-CEM [41] = test: inhibition against leukemia CCRF-CEM cell line; type: functional; conditions: Homo sapiens
HCC 2998 [42] = test: inhibition against colon HCC2998 cancer cell line; type: functional; conditions: Homo sapiens
HL-60 [43] = test: inhibition against leukemia HL-60(TB) cell line; type: functional; conditions: Homo sapiens
CCRF-CEM [44] = test: Concentration of the drug required to achieve 50% cytotoxicity against leukemia CCRF-CEM cell line; type: cell-based; conditions: human
Plasmodium falciparum = test: In vitro antimalarial activity against Plasmodium falciparum HB3 by [3H]hypoxanthine uptake; type: functional, organism-based
CCRF-CEM [45] = test: Concentration of the drug required to achieve 50% cytotoxicity against leukemia HL-60(TB) cell line; type: cell-based; conditions: human
SW-620 [46] = test: inhibition against colon SW-620 cancer cell line; type: functional; conditions: Homo sapiens
HCC 2998 [47] = test: Concentration required to achieve total growth inhibition against colon HCC2998 cancer cell line; type: functional; conditions: Homo sapiens
MCF7 [48] = test: inhibition against breast MCF-7 cancer cell line; type: functional; conditions: Homo sapiens
KM12 [49] = test: Concentration required to achieve total growth inhibition against colon KM12 cancer cell line; type: functional; conditions: Homo sapiens
SR [50] = test: Concentration required to achieve total growth inhibition against leukemia SR cell line; type: functional; conditions: Homo sapiens
Malme-3M [51] = test: inhibition against melanoma MALME-3M cell line; type: functional; conditions: Homo sapiens
PC-3 [52] = test: Concentration required to achieve total growth inhibition against prostate PC-3 cell line; type: functional; conditions: Homo sapiens
HCT-116 [53] = test: inhibition against colon HCT116 cancer cell line; type: functional; conditions: Homo sapiens
COLO 205 [54] = test: Concentration of the drug required to achieve 50% cytotoxicity against colon COLO 205 cancer cell line; type: cell-based; conditions: human
MCF7 [55] = test: Concentration of the drug required to achieve 50% cytotoxicity against breast MCF-7 cancer cell line; type: cell-based; conditions: human
RPMI-8226 [56] = test: inhibition against leukemia RPMI-8226 cell line; type: functional; conditions: Homo sapiens
MCF7 [57] = test: Concentration required to achieve total growth inhibition against breast MCF-7 cancer cell line; type: functional; conditions: Homo sapiens
Malme-3M [58] = test: Concentration required to achieve total growth inhibition against melanoma MALME-3M cell line; type: functional; conditions: Homo sapiens
UACC-62 [59] = test: inhibition against melanoma UACC-62 cell line; type: functional; conditions: Homo sapiens
Malme-3M [60] = test: Concentration of the drug required to achieve 50% cytotoxicity against melanoma MALME-3M cell line; type: cell-based; conditions: human
MOLT-4 [61] = test: Concentration required to achieve total growth inhibition against leukemia MOLT-4 cell line; type: functional; conditions: Homo sapiens
SK-MEL-5 [62] = test: Concentration required to achieve total growth inhibition against melanoma SK-MEL-5 cell line; type: functional; conditions: Homo sapiens
Jurkat = test: Inhibitory concentration against Jurkat cells; type: functional, cell-based; conditions: Homo sapiens; summary of the method: as §1
LOX IMVI [63] = test: Concentration of the drug required to achieve 50% cytotoxicity against melanoma LOX IMVI cell line; type: cell-based; conditions: human

Structure (SMILES): COP(=O)(OCC[C@H]1O[C@@H]2OC3(C)CC[C@H]4[C@H](C)CC[C@@H]([C@H]1C)[C@@]24OO3)OCC[C@H]1O[C@@H]2OC3(C)CC[C@H]4[C@H](C)CC[C@@H]([C@H]1C)[C@@]24OO3 (single isomer, unassigned)
- LC50 (HCC 2998 [1]): 52.9 µM
- LC50 (UACC-62 [2]): 42.9 µM
- GI50 (PC-3 [3]): < 0.01 µM
- TGI (HL-60 [4]): 1 µM
- GI50 (COLO 205 [5]): < 0.01 µM
- TGI (NCI/ADR-RES [6]): 22.1 µM
- TGI (RPMI-8226 [7]): 13.7 µM
- TGI (COLO 205 [8]): 0.21 µM
- TGI (LOX IMVI [9]): 16.4 µM
- TGI (HCT-15 [10]): 14.4 µM
- GI50 (K562 [11]): < 0.01 µM
- LC50 (KM12 [12]): 40 µM
- TGI (CCRF-CEM [13]): 30 µM
- LC50 (SK-MEL-5 [14]): 38.9 µM
- TGI (K562 [15]): 1.17 µM
- GI50 (KM12 [16]): < 0.01 µM
- TGI (SW-620 [17]): 12.6 µM
- TGI (UACC-62 [18]): 18.4 µM
- LC50 (PC-3 [19]): 70.3 µM
- LC50 (SW-620 [20]): 40 µM
- LC50 (T47D [21]): 25.6 µM
- LC50 (SR [22]): > 100 µM
- TGI (HCT-116 [23]): 32.6 µM
- GI50 (HCT-15 [24]): < 0.01 µM
- LC50 (HCT-15 [25]): 38.7 µM
- GI50 (LOX IMVI [26]): < 0.01 µM
- GI50 (NCI/ADR-RES [27]): 0.994 µM
- IC50 (HL-60 [28]): 0.143 µM
- GI50 (T47D [29]): < 0.01 µM
- GI50 (HT-29 [30]): < 0.01 µM
- GI50 (SR [31]): < 0.01 µM
- LC50 (HCT-116 [32]): > 100 µM
- GI50 (MOLT-4 [33]): < 0.01 µM
- LC50 (MOLT-4 [34]): 33.5 µM
- GI50 (SK-MEL-5 [35]): 0.199 µM
- TGI (T47D [36]): < 10 µM
- LC50 (HT-29 [37]): 40 µM
- LC50 (RPMI-8226 [38]): > 100 µM
- TGI (HT-29 [39]): 12.6 µM
- LC50 (NCI/ADR-RES [40]): 75.5 µM
- GI50 (CCRF-CEM [41]): 0.769 µM
- GI50 (HCC 2998 [42]): 1.25 µM
- GI50 (HL-60 [43]): < 0.01 µM
- LC50 (CCRF-CEM [44]): 100 µM
- IC50 (Plasmodium falciparum): 0.09 nM
- LC50 (CCRF-CEM [45]): 20 µM
- GI50 (SW-620 [46]): < 0.01 µM
- TGI (HCC 2998 [47]): 16.4 µM
- GI50 (MCF7 [48]): 0.0503 µM
- TGI (KM12 [49]): 12.6 µM
- TGI (SR [50]): 2.84 µM
- GI50 (Malme-3M [51]): 0.0474 µM
- TGI (PC-3 [52]): 18.8 µM
- GI50 (HCT-116 [53]): 1.85 µM
- LC50 (COLO 205 [54]): 2.59 µM
- LC50 (MCF7 [55]): 72.2 µM
- GI50 (RPMI-8226 [56]): < 0.01 µM
- TGI (MCF7 [57]): 18.3 µM
- TGI (Malme-3M [58]): 32.6 µM
- GI50 (UACC-62 [59]): 0.486 µM
- LC50 (Malme-3M [60]): > 100 µM
- TGI (MOLT-4 [61]): 9.8 µM
- TGI (SK-MEL-5 [62]): 15.2 µM
- IC50 (Jurkat): 7.7 µM
- LC50 (LOX IMVI [63]): 52.9 µM
